The target in data set [1] is T1, Chymase (Homo sapiens, UniProt P23946).
T1 sequence (P23946 whole entry): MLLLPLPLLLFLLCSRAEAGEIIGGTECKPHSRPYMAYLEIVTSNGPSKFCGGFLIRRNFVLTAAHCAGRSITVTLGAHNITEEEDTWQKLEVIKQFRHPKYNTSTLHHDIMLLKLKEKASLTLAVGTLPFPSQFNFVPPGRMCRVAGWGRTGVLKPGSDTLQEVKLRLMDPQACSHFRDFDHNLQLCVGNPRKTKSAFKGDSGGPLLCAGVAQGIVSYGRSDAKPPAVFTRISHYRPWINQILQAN
In words: Compound was evaluated for its inhibitory activity against human Serine protease chymase. The method in brief:
(§1)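 Purified human chymase preincubated with inhibitor (DMSO solution) for 30 min at 37 °C in 0.1 M Tris–HCl pH 8.0 with 1.8 M NaCl. Reaction started with succinyl-Ala-Ala-Pro-Phe-p-nitroanilide. Absorbance at 405 nm read after 2 h at 37 °C. IC50 calculated from inhibition of p-nitroaniline formation at each concentration.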

Data set [2] concerns the target T1, Chymase. In words: Compound was evaluated for its inhibitory activity against human Serine protease chymase up to a concentration > 10000 nM; NA= not active. The method in brief:
as §1

Another data set has as its target T2, Neutrophil elastase (Homo sapiens, UniProt P08246).
T2 sequence (P08246 whole entry): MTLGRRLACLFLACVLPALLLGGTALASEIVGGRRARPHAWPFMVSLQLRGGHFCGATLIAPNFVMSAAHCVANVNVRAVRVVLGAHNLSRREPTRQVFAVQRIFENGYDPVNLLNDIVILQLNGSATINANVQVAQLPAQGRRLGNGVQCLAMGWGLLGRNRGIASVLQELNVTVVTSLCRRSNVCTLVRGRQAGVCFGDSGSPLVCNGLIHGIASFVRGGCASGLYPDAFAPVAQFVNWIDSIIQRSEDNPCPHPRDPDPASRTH
In words: Compound was evaluated for its inhibitory activity against human neutrophil elastase. Put shortly: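 Purified human neutrophil elastase with chromogenic substrate N-succinyl-Ala-Ala-Val-pNA. Buffer 50 mM Tris-HCl pH 8.0 containing 2 mM CaCl2.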

Data set [3] addresses T3, Plasminogen (Homo sapiens, UniProt P00747). In words: Compound was evaluated for its inhibitory activity against human plasmin up to a concentration > 1000 nM; NA= not activity. The settings on record: in the assay text read “> 10000 nM” for “> 1000 nM”. Put shortly: (§2)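 Purified human plasmin assayed with chromogenic substrate Chromozym PL. Buffer 50 mM Tris-HCl pH 7.5 containing 50 mM NaCl.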

In another data set the target is Prothrombin (Homo sapiens, UniProt P00734). In words: Compound was evaluated for its inhibitory activity against human thrombin. The method in brief:
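Purified thrombin with a chromogenic substrate. Buffer 0.1 M Tris-HCl pH 8.0 containing 10 mM CaCl2 and 0.1 M NaCl.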

A further data set addresses T4, Serine protease 1 (Bos taurus, UniProt P00760).
T4 sequence (P00760 whole entry): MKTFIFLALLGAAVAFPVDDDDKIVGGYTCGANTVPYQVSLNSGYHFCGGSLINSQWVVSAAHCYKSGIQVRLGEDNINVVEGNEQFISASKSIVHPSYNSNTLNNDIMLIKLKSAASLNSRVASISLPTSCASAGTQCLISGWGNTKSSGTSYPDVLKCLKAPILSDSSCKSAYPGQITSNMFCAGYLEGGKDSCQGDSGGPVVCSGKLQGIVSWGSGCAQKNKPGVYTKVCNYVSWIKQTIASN
In words: Compound was evaluated for its inhibitory activity against bovine pancreatic trypsin. Put shortly:
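Purified trypsin with a chromogenic substrate. Buffer 50 mM Tris-HCl pH 8.0 containing 2 mM CaCl2.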

For a further data set, the target named is T5, Cathepsin G (Homo sapiens, UniProt P08311).
T5 sequence (P08311 whole entry): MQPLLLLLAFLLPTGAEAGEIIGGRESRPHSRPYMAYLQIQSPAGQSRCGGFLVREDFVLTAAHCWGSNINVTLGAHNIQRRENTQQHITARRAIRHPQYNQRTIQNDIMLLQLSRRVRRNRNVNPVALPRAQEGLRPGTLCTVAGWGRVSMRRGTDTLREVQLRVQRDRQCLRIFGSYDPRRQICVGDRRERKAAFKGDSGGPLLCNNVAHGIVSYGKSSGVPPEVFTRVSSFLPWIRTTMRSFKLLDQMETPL
In words: Compound was evaluated for its inhibitory activity against human cathepsin G.

Data set [4] has as its target T3, Plasminogen. In words: Compound was evaluated for its inhibitory activity against human plasmin. The method in brief:
as §2

A short description of data set [5]: Half life was determined. The settings on record: sodium methoxide 10 mM in methanol, 21 °C. The class given is ADME. The method in brief:
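Chemical stability: 1 μmol compound added to 1 mL of 10 mM sodium methoxide in methanol, stirred at 21 °C. Aliquots removed every 2 h and analysed by reverse-phase HPLC to give t1/2.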

Structures are written as SMILES. The source made the active and inactive calls. No cut-off for these calls is given here. Bounds are passed on as bounds.

T3 sequence (P00747 97-580 limits assumed): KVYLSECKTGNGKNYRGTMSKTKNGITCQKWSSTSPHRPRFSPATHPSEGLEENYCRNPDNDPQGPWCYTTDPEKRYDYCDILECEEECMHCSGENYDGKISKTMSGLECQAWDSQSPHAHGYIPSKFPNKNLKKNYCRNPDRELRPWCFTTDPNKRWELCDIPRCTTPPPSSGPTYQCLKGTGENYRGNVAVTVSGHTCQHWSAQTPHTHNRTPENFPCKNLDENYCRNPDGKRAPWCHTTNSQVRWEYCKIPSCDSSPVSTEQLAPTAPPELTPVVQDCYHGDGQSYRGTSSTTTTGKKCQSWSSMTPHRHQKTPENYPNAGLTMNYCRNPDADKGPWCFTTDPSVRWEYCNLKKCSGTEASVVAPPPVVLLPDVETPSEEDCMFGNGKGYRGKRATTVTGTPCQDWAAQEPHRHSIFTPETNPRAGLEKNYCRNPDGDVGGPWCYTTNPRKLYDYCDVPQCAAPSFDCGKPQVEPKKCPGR
T3 sequence (P00747 581-810 limits assumed): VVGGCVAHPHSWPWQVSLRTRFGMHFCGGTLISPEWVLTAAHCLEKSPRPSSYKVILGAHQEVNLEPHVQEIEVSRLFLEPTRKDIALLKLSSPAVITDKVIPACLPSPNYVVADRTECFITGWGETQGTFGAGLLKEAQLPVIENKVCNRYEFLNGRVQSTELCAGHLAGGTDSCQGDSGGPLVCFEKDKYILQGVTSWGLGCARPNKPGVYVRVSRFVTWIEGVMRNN

Consider `COc1cccc(CN2C(=O)N(Cc3cccc(OC)c3)C2=O)c1`, for which the IC50 – broadly, the midpoint of a concentration-inhibition curve – on Chymase [1] came out at 2.3 nM.
On the same count and under the same terms, the result for `O=C1N(c2ccc3c(c2)OCO3)C(=O)N1c1ccc2c(c1)OCO2` reads 48 nM.
`COc1ccc(CN2C(=O)N(Cc3ccc(OC)cc3)C2=O)cc1` had an IC50 on Chymase [1] of 2 nM.
For the compound `CCOC(=O)CN1C(=O)N(CC(=O)OCC)C1=O`, the IC50 result against Chymase [2] is “Not Active”.
For the compound `Cc1ccc(N2C(=O)N(c3ccc(C)cc3)C2=O)cc1`, the IC50 is 230 nM at Neutrophil elastase, 2300 nM against Prothrombin, 200 nM on Serine protease 1 and 140 nM against Chymase [1]. The NA entry at Plasminogen [3] was “inactive”.
Take `CCN1C(=O)N(CC)C1=O`: the IC50 against Cathepsin G was 740 nM; on Neutrophil elastase, 58 nM; against Plasminogen [4], over 10000 nM; against Chymase [2] it was “Not Active”; against Prothrombin it was 5600 nM; against Serine protease 1, 39000 nM.
In the case of `O=C1N(Cc2ccc3c(c2)OCO3)C(=O)N1Cc1ccc2c(c1)OCO2`, on Chymase [1], it took 0.85 nM to reach half-maximal inhibition (IC50).
Consider `O=C1N(Cc2ccccc2)C(=O)N1Cc1ccccc1`, for which the IC50 worked out at 100 nM on Neutrophil elastase; 2900 nM against Plasminogen [4]; 72 nM against Prothrombin; 39 nM on Serine protease 1; 4 nM against Chymase [1]. In addition, in data set [5], the half-life (usually how long it takes for the measured level to halve) is 9.5 h.
